The source made the active and inactive calls. No cut-off for these calls is given here.
Tests used:
D(1B) dopamine receptor = D(1B) dopamine receptor (Homo sapiens, UniProt P21918); test: Binding affinity to DRD5 (unknown origin) assessed as inhibition of ligand binding
[1] = target: Muscarinic acetylcholine receptor M5 (Homo sapiens, UniProt P08912); test: Binding affinity to M5 receptor (unknown origin) assessed as inhibition of ligand binding
[2] = target: 5-hydroxytryptamine receptor 1A (Homo sapiens, UniProt P08908); test: Binding affinity to 5-HT1A (unknown origin) assessed as inhibition of ligand binding
5-hydroxytryptamine receptor 1A, sequence (P08908 whole entry): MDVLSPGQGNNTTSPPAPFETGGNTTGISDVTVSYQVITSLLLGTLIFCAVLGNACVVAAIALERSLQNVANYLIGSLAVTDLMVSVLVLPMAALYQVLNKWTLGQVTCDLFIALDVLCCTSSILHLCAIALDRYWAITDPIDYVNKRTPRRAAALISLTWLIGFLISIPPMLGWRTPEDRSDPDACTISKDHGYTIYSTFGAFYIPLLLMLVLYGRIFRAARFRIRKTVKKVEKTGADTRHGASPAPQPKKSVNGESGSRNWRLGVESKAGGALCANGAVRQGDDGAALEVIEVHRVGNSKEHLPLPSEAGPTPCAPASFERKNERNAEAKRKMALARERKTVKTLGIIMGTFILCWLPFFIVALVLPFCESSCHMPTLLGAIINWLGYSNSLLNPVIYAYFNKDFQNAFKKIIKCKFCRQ

[3] = AUC (0 to infinity) in Sprague-Dawley rat at 10 mg/kg, iv mesured up to 24 hrs; type: ADME, organism-based; set-up: route intravenous, dose 10 mg/kg, time <=24; details: in vivo
How it was run: (§1)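 Male Sprague-Dawley rats (200–250 g, n = 3/group), dosed IV 10 mg/kg or PO 20 mg/kg in 10% DMSO/90% HP-β-CD. Jugular blood into K2EDTA at 0.08 (IV only), 0.25, 0.5, 1, 2, 4, 8, 24 h; plasma by centrifugation at 4 °C, stored −20 °C. Non-compartmental analysis; Cmax read from profile, AUC by linear trapezoidal rule extrapolated to infinity; mean ± SEM.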

[4] = target: 5-hydroxytryptamine receptor 5A (Homo sapiens, UniProt P47898); test: Binding affinity to 5-HT5A (unknown origin) assessed as inhibition of ligand binding
5-hydroxytryptamine receptor 5A, sequence (P47898 whole entry): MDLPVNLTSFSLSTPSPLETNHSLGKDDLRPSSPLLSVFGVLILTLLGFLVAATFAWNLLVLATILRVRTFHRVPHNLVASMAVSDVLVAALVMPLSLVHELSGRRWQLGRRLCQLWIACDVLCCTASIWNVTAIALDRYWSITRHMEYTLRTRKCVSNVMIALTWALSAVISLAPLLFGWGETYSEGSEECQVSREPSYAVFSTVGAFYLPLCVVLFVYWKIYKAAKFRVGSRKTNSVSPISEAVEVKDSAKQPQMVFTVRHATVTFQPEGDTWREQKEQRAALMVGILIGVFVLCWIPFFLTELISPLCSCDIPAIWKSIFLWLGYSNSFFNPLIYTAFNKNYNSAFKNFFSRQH

HEK293 = test: Effect on cAMP levels in HEK293 cells at 0.1 nM to 10000 nM incubated for 15 mins by Glosensor cAMP assay; type: functional, cell-based; details: Homo sapiens, dose nM 0.1-10000, time […]
How it was run: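 HEK293 cells were transiently co-transfected with human GPR52 and the 22F Glosensor cAMP reporter. After 18 h they were seeded on poly-L-lysine, then equilibrated 2 h at room temperature in the dark in 1% Glosensor reagent/HBSS/20 mM HEPES. Cells were treated 15 min with a twelve-point series, and luminescence was read.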

[5] = Cmax in Sprague-Dawley rat at 10 mg/kg, iv mesured up to 24 hrs; type: ADME, organism-based; set-up: route intravenous, dose 10 mg/kg, time <=24; details: in vivo; how it was run: as §1
Mu-type opioid receptor = Mu-type opioid receptor (Homo sapiens, UniProt P35372); test: Binding affinity to MOR (unknown origin) assessed as inhibition of ligand binding
[6] = target: 5-hydroxytryptamine receptor 1B (Homo sapiens, UniProt P28222); test: Binding affinity to 5-HT1B (unknown origin) assessed as inhibition of ligand binding
D(1A) dopamine receptor = D(1A) dopamine receptor (Homo sapiens, UniProt P21728); test: Binding affinity to DRD1 (unknown origin) assessed as inhibition of ligand binding
[7] = target: 5-hydroxytryptamine receptor 7 (Homo sapiens, UniProt P34969); test: Binding affinity to 5-HT7A (unknown origin) assessed as inhibition of ligand binding
[8] = target: 5-hydroxytryptamine receptor 1E (Homo sapiens, UniProt P28566); test: Binding affinity to 5-HT1E (unknown origin) assessed as inhibition of ligand binding
[9] = target: Muscarinic acetylcholine receptor M4 (Homo sapiens, UniProt P08173); test: Binding affinity to M4 receptor (unknown origin) assessed as inhibition of ligand binding
[10] = target: Muscarinic acetylcholine receptor M2 (Homo sapiens, UniProt P08172); test: Binding affinity to M2 receptor (unknown origin) assessed as inhibition of ligand binding
Muscarinic acetylcholine receptor M2, sequence (P08172 whole entry): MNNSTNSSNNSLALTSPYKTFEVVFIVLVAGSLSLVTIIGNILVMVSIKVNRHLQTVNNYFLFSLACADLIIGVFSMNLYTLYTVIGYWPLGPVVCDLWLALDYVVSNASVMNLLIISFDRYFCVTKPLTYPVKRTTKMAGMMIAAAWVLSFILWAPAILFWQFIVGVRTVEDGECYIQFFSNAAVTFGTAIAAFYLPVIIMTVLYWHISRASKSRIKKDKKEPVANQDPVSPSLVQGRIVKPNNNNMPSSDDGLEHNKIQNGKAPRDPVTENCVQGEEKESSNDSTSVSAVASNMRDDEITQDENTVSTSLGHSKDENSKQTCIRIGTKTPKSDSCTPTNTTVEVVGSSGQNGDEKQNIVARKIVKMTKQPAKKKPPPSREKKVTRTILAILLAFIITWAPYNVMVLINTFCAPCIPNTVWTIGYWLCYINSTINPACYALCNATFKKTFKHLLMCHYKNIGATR

[11] = target: Beta-2 adrenergic receptor (Homo sapiens, UniProt P07550); test: Binding affinity to beta2 adrenergic receptor (unknown origin) assessed as inhibition of ligand binding
[12] = target: Alpha-1A adrenergic receptor (Homo sapiens, UniProt P35348); test: Binding affinity to alpha1A receptor (unknown origin) assessed as inhibition of ligand binding
[13] = Drug level in Sprague-Dawley rat brain at 10 mg/kg, iv after 1 hr; type: ADME, organism-based; details: read-out: Drug uptake
How it was run: (§2)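 Male Sprague Dawley rats, 200–250 g, n = 3, were given a single 10 mg/kg IV dose in 10% DMSO/90% HP-β-CD vehicle. Brain and jugular-vein plasma (K₂EDTA, centrifuged at 4 °C) were collected 0.25 and 1 h post-dose and stored at −20 °C. Drug concentration was measured in each and the brain/plasma ratio derived. Values are mean ± SEM of biological triplicates.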

Histamine H2 receptor = Histamine H2 receptor (Homo sapiens, UniProt P25021); test: Binding affinity to HRH2 (unknown origin) assessed as inhibition of ligand binding
Histamine H1 receptor = Histamine H1 receptor (Homo sapiens, UniProt P35367); test: Binding affinity to HRH1 (unknown origin) assessed as inhibition of ligand binding
Histamine H1 receptor, sequence (P35367 whole entry): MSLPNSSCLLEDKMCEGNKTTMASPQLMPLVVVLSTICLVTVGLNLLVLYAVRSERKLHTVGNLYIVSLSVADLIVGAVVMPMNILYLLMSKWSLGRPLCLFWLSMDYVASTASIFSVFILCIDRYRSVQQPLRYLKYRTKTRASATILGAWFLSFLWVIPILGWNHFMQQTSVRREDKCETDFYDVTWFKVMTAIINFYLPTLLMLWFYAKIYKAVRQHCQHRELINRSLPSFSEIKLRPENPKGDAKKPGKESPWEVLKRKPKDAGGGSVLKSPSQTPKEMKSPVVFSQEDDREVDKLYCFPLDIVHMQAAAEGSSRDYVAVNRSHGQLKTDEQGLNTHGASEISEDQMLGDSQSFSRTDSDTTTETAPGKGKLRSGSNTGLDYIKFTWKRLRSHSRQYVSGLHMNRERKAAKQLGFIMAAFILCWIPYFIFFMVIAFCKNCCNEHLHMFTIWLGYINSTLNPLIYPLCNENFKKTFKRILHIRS

[14] = Cmax in Sprague-Dawley rat at 20 mg/kg, po mesured up to 24 hrs; type: ADME, organism-based; set-up: route oral, dose 20 mg/kg, time <=24; details: in vivo; how it was run: as §1
[15] = target: Sodium-dependent dopamine transporter (Homo sapiens, UniProt Q01959); test: Binding affinity to DAT (unknown origin) assessed as inhibition of ligand binding
[16] = target: 5-hydroxytryptamine receptor 2A (Homo sapiens, UniProt P28223); test: Binding affinity to 5-HT2A (unknown origin) assessed as inhibition of ligand binding
Mus musculus [17] = test: Antipsychotic-like activity in C57/BL6 mouse assessed as reduction in amphetamine-evoked hyperactivity by measuring horizontal activity at 0.3 to 10 mg/kg, ip dosed 30 mins before amphetamine challenge and measured for 90 mins; type: functional, organism-based; details: dose mg/kg 0.3-10, time […]
How it was run: (§3)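 Naïve male C57/BL6 mice (24–31 g, ~60 days), handled and habituated to activity monitors beforehand; n = 12/dose (11 at 1 mg/kg after outlier exclusion). Vehicle or 0.3, 1, 3, 10 mg/kg IP, then automated horizontal activity monitored 30 min; amphetamine 3 mg/kg IP followed, with monitoring for 90 min. One-way ANOVA with Dunnett's comparisons vs vehicle; mean ± SEM; blinded dosing.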

[18] = Clearance in Sprague-Dawley rat at 10 mg/kg, iv mesured up to 24 hrs; type: ADME, organism-based; details: in vivo; how it was run: as §1
[19] = target: Alpha-2A adrenergic receptor (Homo sapiens, UniProt P08913); test: Binding affinity to alpha2A receptor (unknown origin) assessed as inhibition of ligand binding
[20] = target: 5-hydroxytryptamine receptor 2B (Homo sapiens, UniProt P41595); test: Binding affinity to 5-HT2B (unknown origin) assessed as inhibition of ligand binding
[21] = target: Beta-1 adrenergic receptor (Homo sapiens, UniProt P08588); test: Binding affinity to beta1 adrenergic receptor (unknown origin) assessed as inhibition of ligand binding
Homo sapiens = organism: Homo sapiens; test: Binding affinity to GABAA receptor (unknown origin) assessed as inhibition of ligand binding at 10 uM relative to control
[22] = Binding affinity to GABAA receptor (unknown origin) assessed as inhibition of ligand binding; set-up: species or system Homo sapiens
[23] = target: Muscarinic acetylcholine receptor M1 (Homo sapiens, UniProt P11229); test: Binding affinity to M1 receptor (unknown origin) assessed as inhibition of ligand binding
[24] = target: 5-hydroxytryptamine receptor 1D (Homo sapiens, UniProt P28221); test: Binding affinity to 5-HT1D (unknown origin) assessed as inhibition of ligand binding
[25] = target: Alpha-1B adrenergic receptor (Homo sapiens, UniProt P35368); test: Binding affinity to alpha1B receptor (unknown origin) assessed as inhibition of ligand binding
Alpha-1B adrenergic receptor, sequence (P35368 whole entry): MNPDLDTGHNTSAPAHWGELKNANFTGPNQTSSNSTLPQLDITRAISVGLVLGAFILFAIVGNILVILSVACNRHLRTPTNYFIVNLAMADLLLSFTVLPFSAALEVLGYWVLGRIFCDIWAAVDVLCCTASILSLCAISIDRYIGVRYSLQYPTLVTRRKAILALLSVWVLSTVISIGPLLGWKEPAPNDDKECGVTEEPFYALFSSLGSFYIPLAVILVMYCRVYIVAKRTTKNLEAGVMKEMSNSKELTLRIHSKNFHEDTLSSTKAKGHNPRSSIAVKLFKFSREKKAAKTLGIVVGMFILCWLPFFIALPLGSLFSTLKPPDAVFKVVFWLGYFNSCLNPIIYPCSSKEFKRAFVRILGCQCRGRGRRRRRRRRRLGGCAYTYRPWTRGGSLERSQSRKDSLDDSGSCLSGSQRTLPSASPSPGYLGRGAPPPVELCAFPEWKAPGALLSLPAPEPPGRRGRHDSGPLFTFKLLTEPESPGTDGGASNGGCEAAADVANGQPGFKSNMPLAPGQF

[26] = target: 5-hydroxytryptamine receptor 6 (Homo sapiens, UniProt P50406); test: Binding affinity to 5-HT6 (unknown origin) assessed as inhibition of ligand binding
5-hydroxytryptamine receptor 6, sequence (P50406 whole entry): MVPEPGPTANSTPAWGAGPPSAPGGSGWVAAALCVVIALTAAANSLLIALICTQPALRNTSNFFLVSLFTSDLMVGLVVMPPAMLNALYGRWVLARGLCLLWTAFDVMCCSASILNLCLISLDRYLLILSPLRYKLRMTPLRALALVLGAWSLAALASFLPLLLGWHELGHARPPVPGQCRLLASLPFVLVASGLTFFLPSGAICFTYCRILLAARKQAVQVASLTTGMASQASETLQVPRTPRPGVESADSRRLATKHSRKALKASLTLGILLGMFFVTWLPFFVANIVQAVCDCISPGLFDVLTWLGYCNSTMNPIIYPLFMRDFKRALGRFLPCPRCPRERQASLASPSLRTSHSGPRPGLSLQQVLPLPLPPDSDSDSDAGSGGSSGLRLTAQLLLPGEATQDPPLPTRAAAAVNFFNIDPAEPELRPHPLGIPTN

D(2) dopamine receptor = D(2) dopamine receptor (Homo sapiens, UniProt P14416); test: Binding affinity to DRD2 (unknown origin) assessed as inhibition of ligand binding
[27] = Oral bioavailability in Sprague-Dawley rat at 20 mg/kg mesured up to 24 hrs; type: ADME, organism-based; details: in vivo
How it was run: (§4)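 Male Sprague Dawley rats, 200–250 g, n = 3 per group, were dosed at 10 mg/kg IV or 20 mg/kg PO in 10% DMSO/90% HP-β-CD. Jugular plasma was sampled from 0.08 (IV) or 0.25 (PO) to 24 h. Non-compartmental analysis gave t1/2 = 0.693/λ, AUC by linear trapezoid extrapolated to infinity, Vss after IV, and absolute F. Mean ± SEM.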

[28] = target: 5-hydroxytryptamine receptor 2C (Homo sapiens) (UniProt P28335); test: Binding affinity to 5-HT2C (unknown origin) assessed as inhibition of ligand binding at 10 uM relative to control
hERG (KCNH2) = hERG (KCNH2) (Homo sapiens, UniProt Q12809); test: Binding affinity to human ERG assessed as inhibition of ligand binding at 10 uM relative to control
[29] = target: Voltage-gated inwardly rectifying potassium channel KCNH2 (Homo sapiens, UniProt Q12809); test: Binding affinity to human ERG assessed as inhibition of ligand binding
D(3) dopamine receptor = D(3) dopamine receptor (Homo sapiens, UniProt P35462); test: Binding affinity to DRD3 (unknown origin) assessed as inhibition of ligand binding
[30] = Volume of distribution at steady state in Sprague-Dawley rat at 20 mg/kg, po mesured up to 24 hrs; type: ADME, organism-based; details: in vivo
[31] = Ratio of drug level in brain to plasma of Sprague-Dawley rat at 10 mg/kg, iv after 1 hr; type: ADME, organism-based; how it was run: as §2
[32] = target: 5-hydroxytryptamine receptor 3A (Homo sapiens, UniProt P46098); test: Binding affinity to 5-HT3 (unknown origin) assessed as inhibition of ligand binding
5-hydroxytryptamine receptor 3A, sequence (P46098 whole entry): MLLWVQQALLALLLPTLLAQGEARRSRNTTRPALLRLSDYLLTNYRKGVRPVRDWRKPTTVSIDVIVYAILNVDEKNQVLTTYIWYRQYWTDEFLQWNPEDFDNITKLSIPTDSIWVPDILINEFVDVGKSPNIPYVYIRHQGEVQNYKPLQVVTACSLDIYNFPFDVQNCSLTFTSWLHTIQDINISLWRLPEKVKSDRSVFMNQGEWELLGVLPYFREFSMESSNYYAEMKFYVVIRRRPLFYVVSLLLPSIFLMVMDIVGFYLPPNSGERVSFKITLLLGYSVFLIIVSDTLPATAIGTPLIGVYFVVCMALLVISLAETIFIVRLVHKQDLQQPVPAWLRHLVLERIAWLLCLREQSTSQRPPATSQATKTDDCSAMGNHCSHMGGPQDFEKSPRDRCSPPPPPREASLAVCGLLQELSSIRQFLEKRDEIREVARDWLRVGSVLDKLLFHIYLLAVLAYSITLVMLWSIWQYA

[33] = target: Muscarinic acetylcholine receptor M3 (Homo sapiens, UniProt P20309); test: Binding affinity to M3 receptor (unknown origin) assessed as inhibition of ligand binding
Muscarinic acetylcholine receptor M3, sequence (P20309 whole entry): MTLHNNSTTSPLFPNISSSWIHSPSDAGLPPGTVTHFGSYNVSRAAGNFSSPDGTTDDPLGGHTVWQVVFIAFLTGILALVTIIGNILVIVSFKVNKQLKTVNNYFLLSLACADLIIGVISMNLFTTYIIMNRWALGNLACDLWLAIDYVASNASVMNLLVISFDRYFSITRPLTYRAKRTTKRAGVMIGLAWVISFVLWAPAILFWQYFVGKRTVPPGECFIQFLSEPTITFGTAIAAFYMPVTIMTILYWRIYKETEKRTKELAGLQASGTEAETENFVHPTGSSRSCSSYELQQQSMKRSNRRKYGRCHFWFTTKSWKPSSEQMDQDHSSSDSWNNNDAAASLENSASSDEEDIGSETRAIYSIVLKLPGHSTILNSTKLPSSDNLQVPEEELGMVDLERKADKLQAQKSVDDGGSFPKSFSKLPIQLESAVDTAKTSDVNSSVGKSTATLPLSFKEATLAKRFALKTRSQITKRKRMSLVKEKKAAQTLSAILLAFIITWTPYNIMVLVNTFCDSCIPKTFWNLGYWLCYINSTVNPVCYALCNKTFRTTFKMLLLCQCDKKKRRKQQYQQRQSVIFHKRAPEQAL

[34] = Drug level in Sprague-Dawley rat plasma at 10 mg/kg, iv after 1 hr; type: ADME, organism-based; how it was run: as §2
Mus musculus [35] = test: Antipsychotic-like activity in C57/BL6 mouse assessed as reduction in horizontal activity at 3 to 10 mg/kg, ip measured after 30 mins; type: functional, organism-based; details: dose mg/kg 3-10, time 30.0 min; how it was run: as §3
[36] = AUC (0 to infinity) in Sprague-Dawley rat at 20 mg/kg, po mesured up to 24 hrs; type: ADME, organism-based; set-up: route oral, dose 20 mg/kg, time <=24; details: in vivo; how it was run: as §1
[37] = Volume of distribution at steady state in Sprague-Dawley rat at 10 mg/kg, iv mesured up to 24 hrs; type: ADME, organism-based; details: in vivo; how it was run: as §4
D(4) dopamine receptor = D(4) dopamine receptor (Homo sapiens, UniProt P21917); test: Binding affinity to DRD4 (unknown origin) assessed as inhibition of ligand binding
D(4) dopamine receptor, sequence (P21917 whole entry): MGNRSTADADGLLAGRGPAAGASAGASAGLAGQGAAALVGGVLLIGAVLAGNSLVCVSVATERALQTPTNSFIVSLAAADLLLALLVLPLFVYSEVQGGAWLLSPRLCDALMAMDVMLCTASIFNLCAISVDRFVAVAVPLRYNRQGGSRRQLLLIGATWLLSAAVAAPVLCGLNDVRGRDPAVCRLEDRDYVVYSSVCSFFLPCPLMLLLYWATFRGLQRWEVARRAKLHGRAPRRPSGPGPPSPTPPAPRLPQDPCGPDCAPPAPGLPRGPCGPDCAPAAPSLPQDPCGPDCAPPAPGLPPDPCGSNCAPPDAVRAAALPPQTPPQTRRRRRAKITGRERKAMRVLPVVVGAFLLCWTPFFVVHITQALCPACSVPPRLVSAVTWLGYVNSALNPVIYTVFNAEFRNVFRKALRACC

[38] = target: Kappa-type opioid receptor (Homo sapiens, UniProt P41145); test: Binding affinity to KOR (unknown origin) assessed as inhibition of ligand binding

D(1B) dopamine receptor, sequence (P21918 whole entry): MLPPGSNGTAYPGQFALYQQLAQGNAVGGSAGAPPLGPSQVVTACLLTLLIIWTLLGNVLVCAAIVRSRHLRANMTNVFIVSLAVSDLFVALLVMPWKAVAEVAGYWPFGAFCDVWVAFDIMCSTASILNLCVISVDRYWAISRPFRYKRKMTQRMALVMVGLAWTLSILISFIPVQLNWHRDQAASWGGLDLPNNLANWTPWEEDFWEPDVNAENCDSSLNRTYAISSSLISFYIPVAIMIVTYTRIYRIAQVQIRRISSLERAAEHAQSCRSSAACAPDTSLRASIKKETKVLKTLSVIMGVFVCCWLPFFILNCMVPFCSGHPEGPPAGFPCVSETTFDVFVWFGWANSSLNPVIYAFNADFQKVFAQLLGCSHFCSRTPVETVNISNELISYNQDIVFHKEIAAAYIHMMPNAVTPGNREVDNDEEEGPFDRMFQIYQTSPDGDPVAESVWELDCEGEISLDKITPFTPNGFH

O=C(NCCO)c1cccc2c1CCN2c1cc(Cc2cc(F)cc(C(F)(F)F)c2)ncn1
Ki (D(1B) dopamine receptor): Not Active
Ki [1]: Not Active
Ki [2]: Not Active
AUC [3]: 9030 ng·h/mL
Ki [4]: Not Active
Activity (HEK293): inactive
Cmax [5]: 6726 ng/mL
Ki (Mu-type opioid receptor): Not Active
Ki [6]: Not Active
Ki (D(1A) dopamine receptor): Not Active
Ki [7]: Not Active
Ki [8]: Not Active
Ki [9]: Not Active
Ki [10]: Not Active
Ki [11]: Not Active
Ki [12]: Not Active
concentration at 1 h [13]: 1010 ng/g
Ki (Histamine H2 receptor): Not Active
Ki (Histamine H1 receptor): Not Active
Cmax [14]: 3407 ng/mL
Ki [15]: Not Active
Ki [16]: Not Active
Activity (Mus musculus [17]): Dose-dependent effect
CL [18]: 1.1 L/h/kg
Ki [19]: Not Active
Ki [20]: Not Active
Ki [21]: Not Active
inhibition (Homo sapiens): 5.98%
Ki [22]: Not Active
Ki [23]: Not Active
Ki [24]: Not Active
Ki [25]: Not Active
Ki [26]: Not Active
Ki (D(2) dopamine receptor): Not Active
bioavailability [27]: 76%
inhibition [28]: 52.6%
inhibition at 10 µM (hERG (KCNH2)): 11%
Ki [29]: Not Active
Ki (D(3) dopamine receptor): Not Active
Vdss [30]: 5.5 L/kg
BPR [31]: 0.39
Ki [32]: Not Active
Ki [33]: Not Active
concentration at 1 h [34]: 2590 ng/g
Activity (Mus musculus [35]): Active
AUC [36]: 13749 ng·h/mL
Vdss [37]: 1.5 L/kg
Ki (D(4) dopamine receptor): Not Active
Ki [38]: Not Active
